Experimental data reported in ChEMBL document CHEMBL1821687, “Discovery, synthesis, and biological evaluation of novel SMN protein modulators” (J Med Chem, 2011).
Values belong to the compound of their own block, whether it stands above or below them. Calls of active or inactive are those of the source. No cut-off for these calls is given here.

Experiments:
Caco-2 [1] = test: Apparent permeability from basolateral side to apical side of human Caco2 cells at 10 uM; type: ADME, cell-based; conditions: caco-2, 10 µM
[2] = target: Survival motor neuron protein (Homo sapiens) (UniProt Q16637); test: Activation of SMN expressed in HEK293 cells by SMN2-promotor driven luciferase reporter gene assay; type: cell-based
Sequence of Survival motor neuron protein (Homo sapiens) (Q16637 whole entry): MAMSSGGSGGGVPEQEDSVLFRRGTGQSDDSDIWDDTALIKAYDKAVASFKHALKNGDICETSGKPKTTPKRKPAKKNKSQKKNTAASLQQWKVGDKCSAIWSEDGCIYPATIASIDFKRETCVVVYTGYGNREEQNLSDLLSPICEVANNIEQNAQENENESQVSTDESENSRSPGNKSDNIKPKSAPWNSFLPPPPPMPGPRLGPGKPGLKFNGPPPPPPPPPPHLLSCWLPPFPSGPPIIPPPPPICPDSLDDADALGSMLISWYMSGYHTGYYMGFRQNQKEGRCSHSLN
How it was run: (§1)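 HEK-293 cells stably carrying the SMN2 reporter construct, kept in DMEM with 10% FCS, glutamax, pyruvate, pen/strep and 200 µg/mL hygromycin, and assayed without hygromycin. 2,000 cells/well were plated and adhered overnight at 37 °C, 5% CO2. Compounds were added as a 7-point titration, 50 µM to 25 nM final, in 0.46% DMSO, for 30–36 h. OneGlo luminescence was normalized to 4.5 mM sodium butyrate (100%) and DMSO (0%).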

[3] = target: Survival motor neuron protein (Homo sapiens) (UniProt Q16637); test: Activation of SMN in human fibroblast cells obtained from type 1 SMA patients assessed as increase in SMN protein level by quantitative Western blot method; type: cell-based
How it was run: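 Type I SMA patient fibroblasts (3813 line) were seeded at 8,000 cells/cm2 24 h before dosing, with medium and compound renewed every 24 h for 72 h. Lysates (10 µg protein/lane) were immunoblotted for SMN (4f11 antibody) and α-tubulin. Band intensity was normalized to tubulin and expressed as fold over the DMSO control.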

[4] = target: Survival motor neuron protein (Homo sapiens) (UniProt Q16637); test: Activation of SMN expressed in HEK293 cells assessed as concentration required to reach 50% of maximum luciferase signal by SMN2-promotor driven luciferase reporter gene assay; type: cell-based; how it was run: as §1
[5] = target: Survival motor neuron protein (Homo sapiens) (UniProt Q16637); test: Activation of SMN expressed in HEK293 cells assessed as rate of induction by SMN2-promotor driven luciferase reporter gene assay relative to basal level; type: cell-based; design: concentration or dose not given beside the values; how it was run: as §1
Caco-2 [6] = test: Apparent permeability from apical side to basolateral side of human Caco2 cells at 10 uM; type: ADME, cell-based; conditions: caco-2, 10 µM
[7] = target: T1, Luciferin 4-monooxygenase (Luciola lateralis, UniProt Q01158); test: Inhibition of fire fly luciferase; design: species or system Aquatica lateralis
T1 sequence (Q01158 whole entry): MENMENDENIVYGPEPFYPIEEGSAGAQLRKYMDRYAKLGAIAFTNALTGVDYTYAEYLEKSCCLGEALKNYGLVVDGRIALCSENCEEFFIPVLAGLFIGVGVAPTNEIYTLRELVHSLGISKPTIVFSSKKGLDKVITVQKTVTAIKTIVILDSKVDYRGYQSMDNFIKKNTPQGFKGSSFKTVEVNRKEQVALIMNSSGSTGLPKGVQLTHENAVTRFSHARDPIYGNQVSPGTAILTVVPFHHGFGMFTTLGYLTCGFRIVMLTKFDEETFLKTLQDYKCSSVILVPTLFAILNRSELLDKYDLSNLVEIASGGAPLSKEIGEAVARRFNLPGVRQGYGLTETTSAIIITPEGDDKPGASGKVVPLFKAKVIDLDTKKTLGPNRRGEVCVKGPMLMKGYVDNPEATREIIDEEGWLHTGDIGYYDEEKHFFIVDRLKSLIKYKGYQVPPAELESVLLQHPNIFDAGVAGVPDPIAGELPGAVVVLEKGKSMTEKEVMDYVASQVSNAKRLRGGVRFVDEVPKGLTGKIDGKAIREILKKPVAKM

Liver = test: Half-life in mouse liver microsome at 1 uM; type: ADME; conditions: microsomes
Brain [8] = test: Half-life in brain of Swiss albino mouse at 30 mg/kg, po; type: ADME, organism-based; design: dose 30 mg/kg, route oral; conditions: in vivo
How it was run: (§2)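 Male Swiss Albino mice received a single 30 mg/kg oral gavage dose. Compound levels were measured in plasma and brain over time, and PK parameters were derived from the concentration–time data.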

Brain [9] = test: AUC (infinity) in brain of Swiss albino mouse at 30 mg/kg, po; type: ADME, organism-based; design: time infinity, dose 30 mg/kg, route oral; conditions: in vivo; how it was run: as §2
[10] = Plasma concentration in Swiss albino mouse at 30 mg/kg, po after 2 hrs; type: ADME, organism-based; design: dose 30 mg/kg, route oral; how it was run: as §2
[11] = Plasma concentration in Swiss albino mouse at 30 mg/kg, po after 0.083 hrs; type: ADME, organism-based; design: dose 30 mg/kg, route oral
Plasma [12] = test: AUC (infinity) in plasma of Swiss albino mouse at 30 mg/kg, po; type: ADME, organism-based; design: dose 30 mg/kg, route oral, time infinity; conditions: in vivo; how it was run: as §2
[13] = Plasma concentration in Swiss albino mouse at 30 mg/kg, po after 24 hrs; type: ADME, organism-based; design: dose 30 mg/kg, route oral; how it was run: as §2
Brain [14] = test: Cmax in brain of Swiss albino mouse at 30 mg/kg, po; type: ADME, organism-based; design: dose 30 mg/kg, route oral; conditions: in vivo; how it was run: as §2
[15] = Plasma concentration in Swiss albino mouse at 30 mg/kg, po after 8 hrs; type: ADME, organism-based; design: dose 30 mg/kg, route oral; how it was run: as §2
Brain [16] = test: Drug level in Swiss albino mouse brain at 30 mg/kg, po after 24 hrs; type: ADME, organism-based; design: dose 30 mg/kg, route oral; conditions: in vivo; how it was run: as §2
[17] = Plasma concentration in Swiss albino mouse at 30 mg/kg, po after 0.5 hrs; type: ADME, organism-based; design: dose 30 mg/kg, route oral; how it was run: as §2
Brain [18] = test: Drug level in Swiss albino mouse brain at 30 mg/kg, po after 0.5 hr; type: ADME, organism-based; design: dose 30 mg/kg, route oral; conditions: in vivo; how it was run: as §2
Brain [19] = test: Drug level in Swiss albino mouse brain at 30 mg/kg, po after 1 hr; type: ADME, organism-based; design: dose 30 mg/kg, route oral; conditions: in vivo; how it was run: as §2
Plasma [20] = test: Cmax in plasma of Swiss albino mouse at 30 mg/kg, po; type: ADME, organism-based; design: dose 30 mg/kg, route oral; conditions: in vivo; how it was run: as §2
Brain [21] = test: Drug level in Swiss albino mouse brain at 30 mg/kg, po after 0.25 hr; type: ADME, organism-based; design: dose 30 mg/kg, route oral; conditions: in vivo; how it was run: as §2
[22] = Plasma concentration in Swiss albino mouse at 30 mg/kg, po after 4 hrs; type: ADME, organism-based; design: dose 30 mg/kg, route oral; how it was run: as §2
[23] = Plasma concentration in Swiss albino mouse at 30 mg/kg, po after 1 hr; type: ADME, organism-based; design: dose 30 mg/kg, route oral; how it was run: as §2
Plasma [24] = test: AUClast in plasma of Swiss albino mouse at 30 mg/kg, po; type: ADME, organism-based; design: time 0 - last, dose 30 mg/kg, route oral; conditions: in vivo; how it was run: as §2
Plasma [25] = test: Half-life in plasma of Swiss albino mouse at 30 mg/kg, po; type: ADME, organism-based; design: dose 30 mg/kg, route oral; conditions: in vivo; how it was run: as §2
Brain [26] = test: Drug level in Swiss albino mouse brain at 30 mg/kg, po after 2 hrs; type: ADME, organism-based; design: dose 30 mg/kg, route oral; conditions: in vivo; how it was run: as §2
[27] = Plasma concentration in Swiss albino mouse at 30 mg/kg, po after 12 hrs; type: ADME, organism-based; design: dose 30 mg/kg, route oral; how it was run: as §2
Brain [28] = test: Drug level in Swiss albino mouse brain at 30 mg/kg, po after 0.083 hr; type: ADME, organism-based; design: dose 30 mg/kg, route oral; conditions: in vivo
[29] = Ratio of AUC in brain to AUC in plasma in Swiss albino mouse at 30 mg/kg, po; type: ADME, organism-based; design: dose 30 mg/kg, route oral; conditions: brain and plasma
How it was run: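 Single oral gavage dose of 30 mg/kg given to male Swiss Albino mice; compound concentrations measured in both plasma and brain, from which brain and plasma exposure parameters were derived; animals observed for behavioural disturbance throughout the study.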

Brain [30] = test: AUClast in brain of Swiss albino mouse at 30 mg/kg, po; type: ADME, organism-based; design: time 0 - last, dose 30 mg/kg, route oral; conditions: in vivo; how it was run: as §2
Brain [31] = test: Drug level in Swiss albino mouse brain at 30 mg/kg, po after 8 hrs; type: ADME, organism-based; design: dose 30 mg/kg, route oral; conditions: in vivo; how it was run: as §2
Brain [32] = test: Drug level in Swiss albino mouse brain at 30 mg/kg, po after 4 hrs; type: ADME, organism-based; design: dose 30 mg/kg, route oral; conditions: in vivo; how it was run: as §2
[33] = Plasma concentration in Swiss albino mouse at 30 mg/kg, po after 0.25 hrs; type: ADME, organism-based; design: dose 30 mg/kg, route oral; how it was run: as §2
Brain [34] = test: Drug level in Swiss albino mouse brain at 30 mg/kg, po after 12 hrs; type: ADME, organism-based; design: dose 30 mg/kg, route oral; conditions: in vivo; how it was run: as §2

SMILES: CSc1ccc(-c2cnc(N3CCC(C(N)=O)CC3)s2)cc1
Papp (Caco-2 [1]): 0.2 ×10⁻⁶ cm/s | Activity [4]: 0.031 µM | Activity [5]: 576% | Papp (Caco-2 [6]): 1.6 ×10⁻⁶ cm/s | IC50 ([7]; read-out: IC50): 40 µM | t1/2 (Liver): 2 min

SMILES: NC(=O)C1CCN(c2nnc(-c3ccc4c(c3)OCCCO4)s2)CC1
Papp (Caco-2 [1]): 51.2 ×10⁻⁶ cm/s | Activity [4]: 0.122 µM | Activity [5]: 257% | Papp (Caco-2 [6]): 21.2 ×10⁻⁶ cm/s | IC50 ([7]; read-out: IC50): 3.2 µM | t1/2 (Liver): > 60 min

SMILES: O=C(O)C1CCN(c2nc(-c3ccc(Br)cc3)cs2)CC1
Papp (Caco-2 [1]): 12 ×10⁻⁶ cm/s | Activity [4]: 4.87 µM | Activity [5]: 554% | Papp (Caco-2 [6]): 32.6 ×10⁻⁶ cm/s | IC50 ([7]; read-out: IC50): 1.6 µM

SMILES: COc1nc(-c2ccccc2)nnc1-c1ccccc1
Activity [2]: Active | Activity [3]: Dose-dependent effect

SMILES: NC(=O)N1CCN(c2nc(-c3ccc(Br)cc3)cs2)CC1
Activity [4]: 12.2 µM | Activity [5]: 89%

SMILES: NC(=O)C1CCN(c2ncc(-c3cccc(N4CCOCC4)c3)s2)CC1
Activity [4]: 2.44 µM | Activity [5]: 275%

Second part, led by results:

Papp (Caco-2 [1]): 12.1 ×10⁻⁶ cm/s | Papp (Caco-2 [6]): 30.7 ×10⁻⁶ cm/s | IC50 [7]: Not Active | t1/2 (Liver): 12 min
SMILES: NC(=O)C1CCN(c2nc(-c3ccc(Br)cc3)cs2)CC1
Activity [2]: Active | Activity [3]: Dose-dependent effect | Activity [4]: 1.22 µM | Activity [5]: 268%

Papp (Caco-2 [1]): 17.3 ×10⁻⁶ cm/s | Papp (Caco-2 [6]): 40.1 ×10⁻⁶ cm/s | IC50 ([7]; read-out: IC50): 10 µM | t1/2 (Liver): 18 min
SMILES: CC(C)Oc1cccc(-c2ccnc(N3CCC(C(N)=O)CC3)n2)c1
Activity [4]: 0.154 µM | Activity [5]: 298%

IC50 ([7]; read-out: IC50): 6.4 µM | t1/2 (Liver): 7 min
SMILES: Cc1ccc(-c2cnc(N3CCC(C(N)=O)CC3)s2)cc1
Activity [4]: 0.077 µM | Activity [5]: 609%

t1/2 (Brain [8]): 326 min | Papp (Caco-2 [1]): 0.3 ×10⁻⁶ cm/s | AUC (Brain [9]): 607 ng·h/mL | concentration at 2 h [10]: 600 nM | concentration at 0.083 h [11]: 3720 nM | AUC (Plasma [12]): 1429 ng·h/mL | concentration at 24 h [13]: 60 nM | Cmax (Brain [14]): 1.28 µmol/kg | concentration at 8 h [15]: 25 nM | Drug uptake (Brain [16]): 0.023 µmol/kg | concentration at 0.5 h [17]: 1200 nM | Drug uptake (Brain [18]): 0.4 µmol/kg | Drug uptake (Brain [19]): 0.6 µmol/kg | Cmax (Plasma [20]): 3720 nM | Drug uptake (Brain [21]): 0.31 µmol/kg | Papp (Caco-2 [6]): 6.1 ×10⁻⁶ cm/s | concentration at 4 h [22]: 2.8 nM | IC50 ([7]; read-out: IC50): 0.8 µM | concentration at 1 h [23]: 1270 nM | AUClast (Plasma [24]): 1857 ng·h/mL | t1/2 (Plasma [25]): 347 min | Drug uptake (Brain [26]): 0.23 µmol/kg | concentration at 12 h [27]: 19 nM | Drug uptake (Brain [28]): 1.28 µmol/kg | Kp [29]: 0.29 | t1/2 (Liver): 30 min | AUClast (Brain [30]): 546 ng·h/mL | Drug uptake (Brain [31]): 0 µmol/kg | Drug uptake (Brain [32]): 0.083 µmol/kg | concentration at 0.25 h [33]: 1200 nM | Drug uptake (Brain [34]): 0 µmol/kg
SMILES: CC(C)Oc1cccc(-c2cnc(N3CCC(C(N)=O)CC3)s2)c1
Activity [4]: 0.077 µM | Activity [5]: 709%
